Source: ChEMBL document CHEMBL1129245, “N-heteroaryl-2-phenyl-3-(benzyloxy)piperidines: a novel class of potent orally active human NK1 antagonists” (J Med Chem, 1996)
Blank lines part the entries; values can stand above or below the compound they belong to.

What was measured:
[1] = molecular target: Substance-P receptor (Homo sapiens, UniProt P25103); assay: Displacement of [125 I]-Tyr8 SP from the cloned human Tachykinin receptor 1 expressed in CHO cells; type: cell-based
[2] = tested on: Rhesus monkey; assay: Plasma concentration after 3 mg/kg peroral dosing in Rhesus monkey at 4.0h; type: ADME, organism-based, Macaca mulatta; parameters: dose 3 mg/kg, route oral; conditions: in vivo, po, 4 h
Outline: (§1)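 Rhesus monkeys dosed at 3 mg/kg in propylene glycol, intravenously and orally, n = 2 per data point. Plasma concentrations given as mean ± SEM, and pharmacokinetic parameters calculated with standard equations.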

[3] = tested on: Rattus norvegicus; assay: Plasma concentration after 3 mg/kg peroral dosing in rat at 5.0 hr in rats; type: ADME, organism-based; parameters: dose 3 mg/kg, route oral; conditions: in vivo, po
[4] = tested on: Rattus norvegicus; assay: Plasma concentration after 3 mg/kg peroral dosing in rat at 2.0 hr in rats; type: ADME, organism-based; parameters: dose 3 mg/kg, route oral; conditions: in vivo, po
[5] = tested on: Rhesus monkey; assay: Plasma concentration after 3 mg/kg peroral dosing in Rhesus monkey at 1.0 hr; type: ADME, organism-based, Macaca mulatta; parameters: dose 3 mg/kg, route oral; conditions: in vivo, po; outline: as §1
[6] = tested on: Mustela putorius furo; assay: Effects on […] and vomiting response in ferrets induced by 10 mg/kg iv dose of cisplatin; type: functional
Outline: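 Ferrets given cisplatin 10 mg/kg iv to induce retching and vomiting. Test compound given iv; response observed over a 4 h period, n = 6-8 per group.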

[7] = tested on: Rhesus monkey; assay: Plasma concentration after 3 mg/kg intravenous dosing in Rhesus monkey at 0.5 hr; type: ADME, organism-based, Macaca mulatta; parameters: dose 3 mg/kg, route intravenous; conditions: in vivo; outline: as §1
[8] = Bioavailability in rat; type: ADME, organism-based; conditions: in vivo
[9] = tested on: Rattus norvegicus; assay: Plasma concentration of 3 mg/kg iv after 4 hr in rats; type: ADME, organism-based; parameters: dose 3 mg/kg, route intravenous; conditions: in vivo
Outline: (§2)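 Rats given compound intravenously and orally in solution. Three rats per time point sampled for plasma drug levels. Pharmacokinetic parameters calculated from the plasma concentration–time data using standard equations. Data reported as mean ± SEM.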

[10] = Plasma clearance after intravenous administration dosing (3 mg/kg) in rat
[11] = tested on: Cavia porcellus; assay: Inhibition of SP induced dermal extravasation in the guinea pig after peroral administration; type: functional; conditions: read-out: ID50 (the source's name)
Outline: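 Guinea pigs were dosed orally, then challenged with intradermal SP 1 h later. Vascular leakage was measured as Evans blue extravasation into the skin. Dose-response was run with 5-12 animals per point, and ID50 is reported in mg/kg po.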

[12] = tested on: Rattus norvegicus; assay: Plasma concentration of 3 mg/kg iv after 6 hr in rats; type: ADME, organism-based; parameters: dose 3 mg/kg, route intravenous; conditions: in vivo; outline: as §2
[13] = tested on: Rattus norvegicus; assay: Plasma concentration after 3 mg/kg peroral dosing in rat at 6.0 hr in rats; type: ADME, organism-based; parameters: dose 3 mg/kg, route oral; conditions: in vivo, po
[14] = tested on: Rhesus monkey; assay: Plasma concentration after 3 mg/kg intravenous dosing in Rhesus monkey at 2.0 hr; type: ADME, organism-based, Macaca mulatta; parameters: dose 3 mg/kg, route intravenous; conditions: in vivo; outline: as §1
[15] = tested on: Rattus norvegicus; assay: Plasma concentration of 3 mg/kg iv after 5 hr in rats; type: ADME, organism-based; parameters: dose 3 mg/kg, route intravenous; conditions: in vivo; outline: as §2
[16] = tested on: Rhesus monkey; assay: Plasma concentration after 3 mg/kg intravenous dosing in Rhesus monkey at 4.0h; type: ADME, organism-based, Macaca mulatta; parameters: dose 3 mg/kg, route intravenous; conditions: in vivo, 4 h; outline: as §1
[17] = tested on: Rhesus monkey; assay: Plasma concentration after 3 mg/kg intravenous dosing in Rhesus monkey at 1.0 hr; type: ADME, organism-based, Macaca mulatta; parameters: dose 3 mg/kg, route intravenous; conditions: in vivo; outline: as §1
[18] = Bioavailability expressed as F% in Rhesus monkey; type: ADME, organism-based, Macaca mulatta; conditions: in vivo
[19] = tested on: Rattus norvegicus; assay: Plasma concentration of 3 mg/kg iv after 7 hr in rats; type: ADME, organism-based; parameters: dose 3 mg/kg, route intravenous; conditions: in vivo; outline: as §2
[20] = tested on: Rhesus monkey; assay: Plasma concentration after 3 mg/kg peroral dosing in Rhesus monkey at 0.167 hr; type: ADME, organism-based, Macaca mulatta; parameters: dose 3 mg/kg, route oral; conditions: in vivo, po; outline: as §1
[21] = tested on: Rattus norvegicus; assay: Plasma concentration after 3 mg/kg peroral dosing in rat at 1.0 hr in rats; type: ADME, organism-based; parameters: dose 3 mg/kg, route oral; conditions: in vivo, po
[22] = tested on: Rhesus monkey; assay: Plasma concentration after 3 mg/kg peroral dosing in Rhesus monkey at 0.5 hr; type: ADME, organism-based, Macaca mulatta; parameters: dose 3 mg/kg, route oral; conditions: in vivo, po; outline: as §1
[23] = VD values expressed in (L/Kg) in Rhesus monkey; type: ADME, organism-based, Macaca mulatta; conditions: in vivo
Outline: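 Rhesus monkeys dosed at 3 mg/kg in propylene glycol, intravenously and orally, with n = 2 per data point. Pharmacokinetic parameters calculated from the plasma concentration data using standard equations. Values given as mean ± SEM.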

[24] = tested on: Rattus norvegicus; assay: Plasma concentration of 3 mg/kg iv after 0.5 hr in rats; type: ADME, organism-based; parameters: dose 3 mg/kg, route intravenous; conditions: in vivo; outline: as §2
[25] = tested on: Rattus norvegicus; assay: Plasma concentration of 3 mg/kg iv after 2 hr in rats; type: ADME, organism-based; parameters: dose 3 mg/kg, route intravenous; conditions: in vivo; outline: as §2
[26] = tested on: Rhesus monkey; assay: Plasma concentration after 3 mg/kg intravenous dosing in Rhesus monkey at 0.167 hr; type: ADME, organism-based, Macaca mulatta; parameters: dose 3 mg/kg, route intravenous; conditions: in vivo; outline: as §1
[27] = tested on: Rattus norvegicus; assay: Plasma concentration after 3 mg/kg peroral dosing in rat at 4.0h in rats; type: ADME, organism-based; parameters: dose 3 mg/kg, route oral; conditions: in vivo, po, 4 h
[28] = species on record: Oryctolagus cuniculus; assay: Displacement of [3H]diltiazem from rabbit skeletal muscle calcium channel; type: tissue-based; conditions: Muscle tissue
[29] = tested on: Rhesus monkey; assay: Plasma concentration after 3 mg/kg peroral dosing in Rhesus monkey at 6.0 hr; type: ADME, organism-based, Macaca mulatta; parameters: dose 3 mg/kg, route oral; conditions: in vivo, po; outline: as §1
[30] = tested on: Rattus norvegicus; assay: Plasma concentration after 3 mg/kg peroral dosing in rat at 8.0 hr in rats; type: ADME, organism-based; parameters: dose 3 mg/kg, route oral; conditions: in vivo, po
[31] = tested on: Rattus norvegicus; assay: Plasma concentration after 3 mg/kg peroral dosing in rat at 3.0 hh in rats; type: ADME, organism-based; parameters: dose 3 mg/kg, route oral; conditions: in vivo, po
[32] = tested on: Rattus norvegicus; assay: Plasma concentration of 3 mg/kg iv after 1 hr in rats; type: ADME, organism-based; parameters: dose 3 mg/kg, route intravenous; conditions: in vivo; outline: as §2
[33] = tested on: Rhesus monkey; assay: Plasma concentration after 3 mg/kg intravenous dosing in Rhesus monkey at 6.0 hr; type: ADME, organism-based, Macaca mulatta; parameters: dose 3 mg/kg, route intravenous; conditions: in vivo; outline: as §1
[34] = tested on: Rattus norvegicus; assay: Plasma concentration of 3 mg/kg iv after 0.083 hr in rats; conditions: in vivo
[35] = tested on: Rattus norvegicus; assay: Plasma concentration after 3 mg/kg peroral dosing in rat at 0.25 hr in rats; type: ADME, organism-based; parameters: dose 3 mg/kg, route oral; conditions: in vivo, po
[36] = Plasma clearance after intravenous administration dosing (3 mg/kg) in Rhesus monkey
[37] = tested on: Rattus norvegicus; assay: Plasma concentration after 3 mg/kg peroral dosing in rat at 7.0 hr in rats; type: ADME, organism-based; parameters: dose 3 mg/kg, route oral; conditions: in vivo, po
[38] = VD values expressed in (L/Kg) in rat; type: ADME, organism-based; conditions: in vivo; outline: as §2
[39] = tested on: Rattus norvegicus; assay: Plasma concentration of 3 mg/kg iv after 3h in rats; type: ADME, organism-based; parameters: dose 3 mg/kg, route intravenous; conditions: in vivo; outline: as §2
[40] = tested on: Rattus norvegicus; assay: Plasma concentration of 3 mg/kg iv after 8 hr in rats; type: ADME, organism-based; parameters: dose 3 mg/kg, route intravenous; conditions: in vivo; outline: as §2
[41] = tested on: Rattus norvegicus; assay: Inhibition of […] of the rat after intravenous administration; type: functional; conditions: read-out: ID50 (the source's name)
Outline: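 Rats given test compound intravenously. Plasma extravasation in the dura mater measured, n = 8-10. ID50 reported in mg/kg iv.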

[42] = tested on: Rhesus monkey; assay: Plasma concentration after 3 mg/kg peroral dosing in Rhesus monkey at 8.0 hr; type: ADME, organism-based, Macaca mulatta; parameters: dose 3 mg/kg, route oral; conditions: in vivo, po; outline: as §1
[43] = tested on: Rhesus monkey; assay: Plasma concentration after 3 mg/kg peroral dosing in Rhesus monkey at 2.0 hr; type: ADME, organism-based, Macaca mulatta; parameters: dose 3 mg/kg, route oral; conditions: in vivo, po; outline: as §1
[44] = tested on: Rattus norvegicus; assay: Plasma concentration of 3 mg/kg iv after 0.25 hr in rats; type: ADME, organism-based; parameters: dose 3 mg/kg, route intravenous; conditions: in vivo; outline: as §2
[45] = tested on: Rattus norvegicus; assay: Plasma concentration after 3 mg/kg peroral dosing in rat at 0.5 hr in rats; type: ADME, organism-based; parameters: dose 3 mg/kg, route oral; conditions: in vivo, po
[46] = tested on: Rattus norvegicus; assay: Plasma concentration after 3 mg/kg peroral dosing in rat at 0.083 hr in rats; type: ADME, organism-based; parameters: dose 3 mg/kg, route oral; conditions: in vivo, po
[47] = tested on: Rhesus monkey; assay: Plasma concentration after 3 mg/kg intravenous dosing in Rhesus monkey at 8.0 hr; type: ADME, organism-based, Macaca mulatta; parameters: dose 3 mg/kg, route intravenous; conditions: in vivo; outline: as §1
[48] = tested on: Cavia porcellus; assay: Inhibition of SP induced dermal guinea pig after peroral administration; type: functional; conditions: read-out: ID50 (the source's name)
Outline: (§3)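 Guinea pigs dosed orally with antagonist, then challenged 1 h later with intradermal substance P. Vascular leakage measured as extravasation of Evans blue dye. ID50 (mg/kg po) taken from dose-response data, 5-12 animals per data point.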

[49] = species on record: Oryctolagus cuniculus; assay: Displacement of [3H]diltiazem from rabbit skeletal muscle calcium channel at 30 uM; type: tissue-based; conditions: Muscle tissue
[50] = tested on: Cavia porcellus; assay: Inhibition of SP- induced dermal guinea pig after peroral administration; type: functional; conditions: read-out: ID50 (the source's name); outline: as §3

Substance-P receptor, sequence (P25103 whole entry): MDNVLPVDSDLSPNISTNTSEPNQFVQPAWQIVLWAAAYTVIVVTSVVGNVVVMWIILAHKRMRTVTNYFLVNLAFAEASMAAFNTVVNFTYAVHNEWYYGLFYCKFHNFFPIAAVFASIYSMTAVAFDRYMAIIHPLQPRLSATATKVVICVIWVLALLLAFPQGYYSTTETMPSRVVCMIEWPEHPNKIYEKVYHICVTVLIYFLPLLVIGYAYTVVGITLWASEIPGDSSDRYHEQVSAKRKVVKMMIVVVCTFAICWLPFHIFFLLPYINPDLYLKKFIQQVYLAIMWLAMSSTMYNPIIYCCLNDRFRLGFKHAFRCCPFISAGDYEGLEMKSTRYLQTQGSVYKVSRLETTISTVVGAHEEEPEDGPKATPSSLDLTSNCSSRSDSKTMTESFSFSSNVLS

- IC50 [1]: 43 nM
Structure (SMILES): FC(F)(F)c1cc(CO[C@H]2CCCN(Cc3nnn[nH]3)[C@H]2c2ccccc2)cc(C(F)(F)F)c1

- Concentration [2]: 520 ng/mL
- Concentration [3]: 25 ng/mL
- Concentration [4]: 94 ng/mL
- Concentration [5]: 80 ng/mL
- Concentration [7]: 5020 ng/mL
- bioavailability [8]: 46%
- Concentration [9]: 30 ng/mL
- clearance [10]: 73 mL/min/kg
- Concentration [12]: 9 ng/mL
- Concentration [13]: 12 ng/mL
- Concentration [14]: 3080 ng/mL
- Concentration [15]: 21 ng/mL
- Concentration [16]: 1980 ng/mL
- Concentration [17]: 3660 ng/mL
- bioavailability [18]: 23.7%
- Concentration [19]: < 5 ng/mL
- Concentration [20]: 20 ng/mL
- Concentration [21]: 45 ng/mL
- Concentration [22]: 50 ng/mL
- Vd [23]: 0.55 L/kg
- Concentration [24]: 291 ng/mL
- Concentration [25]: 135 ng/mL
- Concentration [26]: 5240 ng/mL
- IC50 [1]: 0.05 nM
- Concentration [27]: 41 ng/mL
- Binding affinity [28]: 12.6 µM
- Concentration [29]: 580 ng/mL
- Concentration [30]: < 5 ng/mL
- Concentration [31]: 65 ng/mL
- Concentration [32]: 203 ng/mL
- Concentration [33]: 1220 ng/mL
- Concentration [34]: 599 ng/mL
- Concentration [35]: 29 ng/mL
- clearance [36]: 2.4 mL/min/kg
- Concentration [37]: < 5 ng/mL
- Vd [38]: 6.5 L/kg
- Concentration [39]: 52 ng/mL
- Concentration [40]: < 5 ng/mL
- Concentration [42]: 500 ng/mL
- Concentration [43]: 150 ng/mL
- Concentration [44]: 244 ng/mL
- Concentration [45]: 70 ng/mL
- Concentration [46]: 11 ng/mL
- Concentration [47]: 720 ng/mL
Structure (SMILES): O=c1[nH]nc(CN2CCC[C@H](OCc3cc(C(F)(F)F)cc(C(F)(F)F)c3)[C@@H]2c2ccccc2)[nH]1
- ID90 [6]: 1 mg/kg
- ED50 [11]: 0.037 mg/kg
- ED50 [41]: 0.028 mg/kg

- Binding affinity [49]: 16%
Structure (SMILES): NC(=O)CN1CCC[C@H](OCc2cc(C(F)(F)F)cc(C(F)(F)F)c2)[C@@H]1c1ccccc1
- ED50 [48]: 0.8 mg/kg

- Binding affinity [28]: > 100 µM
Structure (SMILES): FC(F)(F)c1cc(CO[C@H]2CCCN(Cc3nc[nH]n3)[C@H]2c2ccccc2)cc(C(F)(F)F)c1
- ED50 [50]: 0.4 mg/kg
- ED50 [41]: 0.008 mg/kg
